The source made the active and inactive calls. No cut-off for these calls is given here.
Columns and labels:
Capan-2 = assay: Antiproliferative activity against human Capan-2 cells assessed as inhibition of cell proliferation incubated for 3 days by CellTiter-Glo Luminescent Cell Viability Assay; assay type: functional, cell-based; settings: Capan-2, 72 h
How it was run: (§1)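 Cancer cell lines seeded in 384-well plates on day 1; compound added on day 2 and left for 3 days. On day 5 all medium was aspirated, and viable cells were quantified by CellTiter-Glo luminescence, which measures cellular ATP. Dose-dependent effects on proliferation were determined.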

[1] = biological target: RAC-gamma serine/threonine-protein kinase (Homo sapiens, UniProt Q9Y243); assay: Inhibition of human AKT3 in presence of ATP relative to control; settings: concentration not given here
GTL 16 cell line = assay: Antitumor activity against human GTL-16 cell line xenografted in nude mouse assessed as tumor growth inhibition at 10 mg/kg, po administered once daily for 9 to 18 days relative to control; assay type: functional; settings: time 9-18 day, read-out: TGI
How it was run: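 Tumor cells were implanted s.c. into the right flank of female nu/nu nude mice aged 6–8 weeks. Animals were randomized into treatment groups once tumors were established (example: day 8 postimplant, about 170 mm3, animals >22 g). Compound in 0.5% methylcellulose was given by oral gavage. Tumors were measured with calipers two to three times per week.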

HCT-116 [2] = assay: Antitumor activity against human HCT-116 cells xenografted in nude mouse assessed as inhibition of [3H]FLT uptake at 25 mg/kg, po administered once a day for 2 day and measured after 2 hrs post [3H]FLT administration by scintillation counter analysis relative to control; assay type: functional; settings: HCT-116, 48 h
How it was run: (§2)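 HCT116 xenograft mice (tumors 300–350 mm3, n = 5 per group) received oral vehicle or compound, with harvests on days 2, 3 and 6. Isoflurane-anesthetized mice were given [3H]FLT (15 nCi/g, i.p.) 2 h before killing. Tumor and liver were weighed, solubilized and scintillation-counted. SUV = C/(ID/W), and uptake is reported as the tumor-to-liver SUV ratio.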

[3] = biological target: Ribosomal protein S6 kinase alpha-2 (Homo sapiens, UniProt Q15349); assay: Inhibition of human RSK3 assessed as inhibition constant in presence of ATP
Ribosomal protein S6 kinase alpha-2, sequence (Q15349 whole entry): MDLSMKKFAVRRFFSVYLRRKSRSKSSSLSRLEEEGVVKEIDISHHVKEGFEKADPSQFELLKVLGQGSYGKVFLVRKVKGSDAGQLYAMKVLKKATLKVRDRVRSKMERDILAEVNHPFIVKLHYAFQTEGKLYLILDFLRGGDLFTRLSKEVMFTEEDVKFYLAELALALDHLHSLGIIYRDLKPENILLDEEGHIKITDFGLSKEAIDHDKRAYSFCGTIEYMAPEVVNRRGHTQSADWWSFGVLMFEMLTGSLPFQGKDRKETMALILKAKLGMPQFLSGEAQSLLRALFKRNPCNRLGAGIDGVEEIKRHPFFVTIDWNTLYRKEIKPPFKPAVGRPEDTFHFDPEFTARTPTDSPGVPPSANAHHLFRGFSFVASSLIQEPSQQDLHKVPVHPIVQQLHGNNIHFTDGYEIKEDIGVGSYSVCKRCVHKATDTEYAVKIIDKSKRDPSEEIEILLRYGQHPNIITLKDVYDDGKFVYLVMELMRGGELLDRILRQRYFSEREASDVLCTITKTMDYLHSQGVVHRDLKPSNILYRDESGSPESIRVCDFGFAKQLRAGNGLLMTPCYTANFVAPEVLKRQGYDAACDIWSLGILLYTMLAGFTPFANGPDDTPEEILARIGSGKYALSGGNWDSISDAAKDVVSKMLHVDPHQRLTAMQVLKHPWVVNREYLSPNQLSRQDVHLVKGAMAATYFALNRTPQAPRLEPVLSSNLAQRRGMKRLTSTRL

[4] = biological target: Protein kinase C beta type (Homo sapiens, UniProt P05771); assay: Inhibition of human PKCbeta-II in presence of ATP
Protein kinase C beta type, sequence (P05771 whole entry): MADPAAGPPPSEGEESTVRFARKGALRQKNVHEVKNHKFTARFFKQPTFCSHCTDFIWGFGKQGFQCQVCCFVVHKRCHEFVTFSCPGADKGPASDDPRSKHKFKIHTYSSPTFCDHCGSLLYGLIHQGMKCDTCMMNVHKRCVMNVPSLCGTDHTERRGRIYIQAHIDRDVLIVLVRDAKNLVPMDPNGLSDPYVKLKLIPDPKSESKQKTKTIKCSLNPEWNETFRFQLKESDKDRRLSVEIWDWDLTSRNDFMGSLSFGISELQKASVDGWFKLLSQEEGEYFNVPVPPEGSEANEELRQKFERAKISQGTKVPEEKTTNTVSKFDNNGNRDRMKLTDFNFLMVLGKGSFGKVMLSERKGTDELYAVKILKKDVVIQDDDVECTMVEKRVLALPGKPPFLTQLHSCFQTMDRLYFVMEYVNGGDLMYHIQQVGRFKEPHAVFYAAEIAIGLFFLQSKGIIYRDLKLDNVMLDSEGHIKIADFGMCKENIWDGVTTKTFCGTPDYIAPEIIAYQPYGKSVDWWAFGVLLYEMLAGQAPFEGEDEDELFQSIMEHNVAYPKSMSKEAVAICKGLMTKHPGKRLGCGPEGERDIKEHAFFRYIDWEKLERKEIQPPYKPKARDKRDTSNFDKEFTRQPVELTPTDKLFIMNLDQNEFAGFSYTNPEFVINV

PANC-03-27 = assay: Antiproliferative activity against human PANC-03-27 cells assessed as inhibition of cell proliferation incubated for 3 days by CellTiter-Glo Luminescent Cell Viability Assay; assay type: functional, cell-based; settings: PANC-03-27, 72 h
How it was run: (§3)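 Cells of each line were plated in 384-well plates on day 1 and exposed to compound from day 2 for 3 days. On day 5 all medium was aspirated. Viable cell number was read by CellTiter-Glo luminescence, which quantifies cellular ATP.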

[5] = biological target: AMP-activated protein kinase (AMPK) alpha-1/beta-1/gamma-1 (Homo sapiens, UniProt P54619+Q13131+Q9Y478); assay: Inhibition of human AMPK alpha1/beta1/gamma1 in presence of ATP by cellular assay; assay type: protein-complex assay
AMP-activated protein kinase (AMPK) alpha-1/beta-1/gamma-1, sequence (P54619 whole entry): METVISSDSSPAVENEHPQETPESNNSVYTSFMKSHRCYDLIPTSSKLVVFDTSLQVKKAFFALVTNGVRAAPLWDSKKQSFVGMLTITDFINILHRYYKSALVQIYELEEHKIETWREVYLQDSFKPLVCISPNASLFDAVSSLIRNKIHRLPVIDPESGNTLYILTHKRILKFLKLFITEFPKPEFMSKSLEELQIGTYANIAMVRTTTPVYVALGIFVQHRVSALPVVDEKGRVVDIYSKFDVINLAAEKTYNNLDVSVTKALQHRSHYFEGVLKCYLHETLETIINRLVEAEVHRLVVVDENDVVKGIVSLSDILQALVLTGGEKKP
AMP-activated protein kinase (AMPK) alpha-1/beta-1/gamma-1, sequence (Q9Y478 whole entry): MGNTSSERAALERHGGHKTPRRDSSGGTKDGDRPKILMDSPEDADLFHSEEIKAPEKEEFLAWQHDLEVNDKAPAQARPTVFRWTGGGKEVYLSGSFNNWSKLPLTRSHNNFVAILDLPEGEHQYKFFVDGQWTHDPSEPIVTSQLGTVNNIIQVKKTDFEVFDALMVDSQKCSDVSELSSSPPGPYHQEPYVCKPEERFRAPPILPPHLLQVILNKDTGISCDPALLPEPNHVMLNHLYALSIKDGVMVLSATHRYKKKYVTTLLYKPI
AMP-activated protein kinase (AMPK) alpha-1/beta-1/gamma-1, sequence (Q13131 whole entry): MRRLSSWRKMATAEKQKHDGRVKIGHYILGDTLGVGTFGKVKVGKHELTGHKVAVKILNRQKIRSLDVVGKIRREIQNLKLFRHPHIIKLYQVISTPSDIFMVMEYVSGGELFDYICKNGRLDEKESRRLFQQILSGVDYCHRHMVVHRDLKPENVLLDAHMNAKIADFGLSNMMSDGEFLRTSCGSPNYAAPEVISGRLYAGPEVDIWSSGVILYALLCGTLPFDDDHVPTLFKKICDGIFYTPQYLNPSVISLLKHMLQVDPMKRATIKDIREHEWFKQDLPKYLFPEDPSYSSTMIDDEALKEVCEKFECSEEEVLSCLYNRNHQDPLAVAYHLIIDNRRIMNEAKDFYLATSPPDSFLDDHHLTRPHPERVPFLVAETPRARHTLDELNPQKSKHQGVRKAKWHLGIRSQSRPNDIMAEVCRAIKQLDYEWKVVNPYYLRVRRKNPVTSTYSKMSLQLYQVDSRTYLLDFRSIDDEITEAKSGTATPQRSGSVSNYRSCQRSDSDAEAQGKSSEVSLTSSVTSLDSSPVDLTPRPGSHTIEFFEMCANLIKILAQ

HCC827 = assay: Antiproliferative activity against human HCC827 cells assessed as inhibition of cell proliferation incubated for 3 days by CellTiter-Glo Luminescent Cell Viability Assay; assay type: functional, cell-based; settings: HCC827, 72 h; how it was run: as §1
MDA-MB-231 = assay: Antitumor activity against human MDA-MB-231 cells xenografted in nude mouse assessed as tumor growth inhibition at 20 mg/kg, po administered once daily for 9 to 18 days relative to control; assay type: functional; settings: time 9-18 day, read-out: TGI
HCT-116 [6] = assay: Antitumor activity against human HCT-116 cells xenografted in nude mouse assessed as reduction in Src phosphorylation at Y527 residue at 15 to 150 mg/kg/day administered via pump for 18 hrs by Reverse-Phase protein array analysis; assay type: functional, organism-based; settings: dose 15-150 mg/kg/day
[7] = biological target: Serine/threonine-protein kinase PAK 4 (Homo sapiens, UniProt O96013); settings: dose 50.0 µM
Serine/threonine-protein kinase PAK 4, sequence (O96013 whole entry, looked up): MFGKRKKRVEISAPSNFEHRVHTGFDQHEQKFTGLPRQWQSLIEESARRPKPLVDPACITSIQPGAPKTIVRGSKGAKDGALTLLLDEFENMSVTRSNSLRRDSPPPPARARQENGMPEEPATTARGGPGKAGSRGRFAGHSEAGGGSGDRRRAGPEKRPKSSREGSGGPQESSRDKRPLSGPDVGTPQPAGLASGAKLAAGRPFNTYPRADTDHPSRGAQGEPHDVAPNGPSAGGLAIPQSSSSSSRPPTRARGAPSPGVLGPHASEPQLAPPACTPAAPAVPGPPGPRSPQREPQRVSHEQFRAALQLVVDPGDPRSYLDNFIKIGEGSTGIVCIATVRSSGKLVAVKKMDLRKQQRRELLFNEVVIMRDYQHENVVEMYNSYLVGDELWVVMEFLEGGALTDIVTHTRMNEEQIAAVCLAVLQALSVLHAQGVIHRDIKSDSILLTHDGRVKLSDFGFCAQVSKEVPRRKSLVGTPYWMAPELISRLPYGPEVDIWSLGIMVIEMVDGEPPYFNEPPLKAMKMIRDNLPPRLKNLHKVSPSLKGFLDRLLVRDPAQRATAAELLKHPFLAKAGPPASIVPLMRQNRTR

[8] = biological target: Tyrosine-protein kinase Fyn (Homo sapiens, UniProt P06241); assay: Inhibition of human FYN assessed as inhibition constant in presence of ATP
Tyrosine-protein kinase Fyn, sequence (P06241 whole entry): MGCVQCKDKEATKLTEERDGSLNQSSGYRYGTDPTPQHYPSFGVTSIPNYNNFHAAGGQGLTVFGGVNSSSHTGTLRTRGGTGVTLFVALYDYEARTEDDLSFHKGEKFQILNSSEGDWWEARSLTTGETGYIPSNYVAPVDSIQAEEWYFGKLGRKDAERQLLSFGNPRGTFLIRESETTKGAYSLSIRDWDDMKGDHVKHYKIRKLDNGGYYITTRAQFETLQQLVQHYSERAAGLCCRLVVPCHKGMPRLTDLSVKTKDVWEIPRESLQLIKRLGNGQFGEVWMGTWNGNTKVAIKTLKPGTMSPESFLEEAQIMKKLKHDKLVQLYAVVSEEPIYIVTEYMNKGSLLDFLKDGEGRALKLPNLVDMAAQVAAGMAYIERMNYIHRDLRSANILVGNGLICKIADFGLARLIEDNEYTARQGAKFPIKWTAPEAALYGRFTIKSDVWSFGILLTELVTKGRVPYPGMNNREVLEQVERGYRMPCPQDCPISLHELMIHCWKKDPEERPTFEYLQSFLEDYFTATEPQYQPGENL

NCI-H1395 = assay: Inhibition of anchorage independent cell growth in human NCI-H1395 cells incubated for 6 days by Alamar blue reagent based fluorescence plate reader analysis; assay type: functional; settings: NCI-H1395, 144 h
MCF10 = assay: Antiproliferative activity against human MCF10 cells assessed as inhibition of cell proliferation incubated for 3 days by CellTiter-Glo Luminescent Cell Viability Assay; assay type: functional, cell-based; settings: MCF10, 72 h; how it was run: as §1
[9] = Drug concentration in nude mouse plasma xenografted with human HCT-116 cells at 0.12 mg/kg administered via pump for 9 days by LC-MS/MS analysis; assay type: ADME, organism-based; settings: time 9 day
HCC38 = assay: Antiproliferative activity against human HCC38 cells assessed as inhibition of cell proliferation incubated for 3 days by CellTiter-Glo Luminescent Cell Viability Assay; assay type: functional, cell-based; settings: HCC38, 72 h; how it was run: as §1
SK-MES-1 = assay: Antiproliferative activity against human SK-MES-1 cells assessed as inhibition of cell proliferation incubated for 3 days by CellTiter-Glo Luminescent Cell Viability Assay; assay type: functional, cell-based; settings: SK-MES-1, 72 h; how it was run: as §3
LS-123 = assay: Antiproliferative activity against human LS-123 cells assessed as inhibition of cell proliferation incubated for 3 days by CellTiter-Glo Luminescent Cell Viability Assay; assay type: functional, cell-based; settings: LS-123, 72 h; how it was run: as §1
NCI-H2170 = assay: Inhibition of anchorage independent cell growth in human NCI-H2170 cells incubated for 6 days by Alamar blue reagent based fluorescence plate reader analysis; assay type: functional; settings: NCI-H2170, 144 h
NCI-H1770 = assay: Inhibition of anchorage independent cell growth in human NCI-H1770 cells incubated for 6 days by Alamar blue reagent based fluorescence plate reader analysis; assay type: functional; settings: NCI-H1770, 144 h
[10] = Antiproliferative activity against human PaTu 8988s cells assessed as inhibition of cell proliferation incubated for 3 days by CellTiter-Glo Luminescent Cell Viability Assay; assay type: functional, cell-based; settings: 72 h; how it was run: as §3
[11] = biological target: Ribosomal protein S6 kinase alpha-1 (Homo sapiens, UniProt Q15418); assay: Inhibition of human RSK1 assessed as inhibition constant in presence of ATP
Ribosomal protein S6 kinase alpha-1, sequence (Q15418 whole entry): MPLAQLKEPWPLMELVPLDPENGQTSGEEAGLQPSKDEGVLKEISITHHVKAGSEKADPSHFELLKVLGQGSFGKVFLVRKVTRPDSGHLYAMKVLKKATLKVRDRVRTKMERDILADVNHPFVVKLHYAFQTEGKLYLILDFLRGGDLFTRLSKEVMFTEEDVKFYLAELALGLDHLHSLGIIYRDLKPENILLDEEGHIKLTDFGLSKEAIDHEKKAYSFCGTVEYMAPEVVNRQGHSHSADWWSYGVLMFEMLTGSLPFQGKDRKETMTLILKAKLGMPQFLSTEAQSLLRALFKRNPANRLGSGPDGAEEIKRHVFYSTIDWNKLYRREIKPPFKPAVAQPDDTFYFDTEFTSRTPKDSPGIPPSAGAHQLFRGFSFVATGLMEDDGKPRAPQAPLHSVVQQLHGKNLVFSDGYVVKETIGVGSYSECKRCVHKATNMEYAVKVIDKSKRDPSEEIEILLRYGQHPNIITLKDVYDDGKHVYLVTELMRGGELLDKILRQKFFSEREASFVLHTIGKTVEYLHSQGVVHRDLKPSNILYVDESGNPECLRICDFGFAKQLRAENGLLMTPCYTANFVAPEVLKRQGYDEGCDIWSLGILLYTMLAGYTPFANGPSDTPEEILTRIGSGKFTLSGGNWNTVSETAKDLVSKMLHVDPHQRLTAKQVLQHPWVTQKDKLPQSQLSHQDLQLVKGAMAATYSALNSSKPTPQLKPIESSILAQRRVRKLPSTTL

SU.86.86 = assay: Antiproliferative activity against human SU-86-86 cells assessed as inhibition of cell proliferation incubated for 3 days by CellTiter-Glo Luminescent Cell Viability Assay; assay type: functional, cell-based; settings: SU.86.86, 72 h; how it was run: as §3
[12] = biological target: Tyrosine-protein kinase Yes (Homo sapiens, UniProt P07947); assay: Inhibition of human YES1 in presence of ATP by cellular assay
Tyrosine-protein kinase Yes, sequence (P07947 whole entry): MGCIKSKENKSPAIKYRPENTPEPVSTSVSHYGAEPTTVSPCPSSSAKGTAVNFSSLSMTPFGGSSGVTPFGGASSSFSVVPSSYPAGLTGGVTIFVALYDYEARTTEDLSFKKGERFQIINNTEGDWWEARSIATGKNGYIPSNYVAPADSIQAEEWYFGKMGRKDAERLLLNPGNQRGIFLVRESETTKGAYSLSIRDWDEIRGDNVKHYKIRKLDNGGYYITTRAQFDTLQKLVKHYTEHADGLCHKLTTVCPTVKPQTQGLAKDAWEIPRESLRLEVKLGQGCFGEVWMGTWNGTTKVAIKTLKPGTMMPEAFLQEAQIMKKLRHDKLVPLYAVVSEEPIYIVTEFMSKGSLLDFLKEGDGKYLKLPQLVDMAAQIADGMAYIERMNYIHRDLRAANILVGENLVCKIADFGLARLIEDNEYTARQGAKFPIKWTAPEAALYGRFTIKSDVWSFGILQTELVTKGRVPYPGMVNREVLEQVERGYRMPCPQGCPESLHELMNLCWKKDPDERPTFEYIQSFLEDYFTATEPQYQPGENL

MDA-MB-468 = assay: Antiproliferative activity against human MDA-MB-468 cells assessed as inhibition of cell proliferation incubated for 3 days by CellTiter-Glo Luminescent Cell Viability Assay; assay type: functional, cell-based; settings: MDA-MB-468, 72 h; how it was run: as §1
HCT-116 [13] = assay: Antitumor activity against human HCT-116 cells xenografted in nude mouse assessed as inhibition of [3H]FLT uptake at 15 mg/kg, po administered twice a day for 6 days and measured after 2 hrs post [3H]FLT administration by scintillation counter analysis relative to control; assay type: functional; settings: HCT-116, 144 h, time 6 day; how it was run: as §2
Calu-6 = assay: Antiproliferative activity against human Calu-6 cells assessed as inhibition of cell proliferation incubated for 3 days by CellTiter-Glo Luminescent Cell Viability Assay; assay type: functional, cell-based; settings: Calu-6, 72 h; how it was run: as §1

inhibition [1]: 74%
Ki [3]: 0.011 µM
IC50 [4]: 0.156 µM
IC50 (PANC-03-27): 0.032 µM
IC50 [5]: 0.04 µM
IC50 (HCC827): 0.0092 µM
deltaH [7]: -20.9 kJ/mol
Ki [8]: 0.026 µM
IC50 (NCI-H1395): 0.00762 µM
concentration at 216 h [9]: 0.56 ng/mL
IC50 (HCC38): 0.00052 µM
IC50 (SK-MES-1): 0.0032 µM
IC50 (NCI-H2170): 0.00604 µM
IC50 (NCI-H1770): 0.00184 µM
Ki [11]: 0.005 µM
IC50 [12]: 0.612 µM
IC50 (MDA-MB-468): 0.00063 µM
IC50 (Calu-6): 0.0073 µM
Structure (SMILES): Cc1nc(Nc2n[nH]c3c2CN(C(=O)N[C@H](CN(C)C)c2ccccc2)C3(C)C)c2sccc2n1 [PF-03758309]
IC50 (Capan-2): 0.136 µM
inhibition in vivo at 10 mg/kg (GTL 16 cell line): 0%
inhibition in vivo at 25 mg/kg (HCT-116 [2]): 35.3%
inhibition in vivo at 20 mg/kg (MDA-MB-231): 89%
Activity (HCT-116 [6]): Active
IC50 (MCF10): 0.00021 µM
IC50 (LS-123): 10 µM
IC50 [10]: 0.738 µM
IC50 (SU.86.86): 0.898 µM
inhibition in vivo at 15 mg/kg (HCT-116 [13]): 32.5%

Reference: ChEMBL document CHEMBL5678802, “Small-molecule p21-activated kinase inhibitor PF-3758309 is a potent inhibitor of oncogenic signaling and tumor growth” (Proc Natl Acad Sci U S A, 2010)
